Laboratory results from ChEMBL document CHEMBL4376856, “Discovery of N-(4-Aminobutyl)-N'-(2-methoxyethyl)guanidine as the First Selective, Nonamino Acid, Catalytic Site Inhibitor of Human Dimethylarginine Dimethylaminohydrolase-1 (hDDAH-1)” (J Med Chem, 2020).

Molecular target: T1, N(G),N(G)-dimethylarginine dimethylaminohydrolase 1 (Homo sapiens, UniProt O94760)
Assay: Inhibition of 6xHis-tagged recombinant human DDAH1 expressed in Escherichia coli BL21 cells at 1 mM using NMMA as substrate measured after 30 mins by colder reagent based microplate reader assay
Conditions: not given; call rule not given here

T1 sequence (O94760 whole entry): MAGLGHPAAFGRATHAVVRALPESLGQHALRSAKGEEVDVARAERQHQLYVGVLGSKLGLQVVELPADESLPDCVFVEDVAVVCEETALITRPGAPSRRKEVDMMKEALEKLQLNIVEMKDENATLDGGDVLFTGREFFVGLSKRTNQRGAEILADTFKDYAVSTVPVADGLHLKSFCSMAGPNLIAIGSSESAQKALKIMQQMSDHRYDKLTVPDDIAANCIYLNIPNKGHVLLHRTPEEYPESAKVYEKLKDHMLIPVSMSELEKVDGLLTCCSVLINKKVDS

SMILES	inhibition [%]
COCCCC(=N)NCC[C@H](N)C(=O)O	< 20
COCCCC(=N)NCCCCN	< 20

Test system: not listed separately
Assay: Prodrug conversion in porcine liver mitochondrial membrane vesicles assessed as N-(4-Aminobutyl)-N'-(2-methoxyethyl)guanidine formation at 3 mM and pH 6 preincubated for 3 mins followed by NADH addition measured after 20 mins under aerobic conditions by RP-HPLC analysis
Type: ADME, cell membranes, Sus scrofa, Mitochondrial membrane vesicle
Conditions: pig, pH 6, 20 min, 3000 µM
Procedure, shortened: (§1)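 Prodrug incubated with porcine liver subcellular fractions (homogenate, mitochondria, outer mitochondrial membrane vesicles). The formed guanidine was quantified by HPLC after precolumn o-phthalaldehyde derivatization. Data are means ± SD of biological triplicates.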

SMILES	Drug metabolism
COCCN/C(=N/O)NCCCCN	Metabolite_Detected

Molecular target: Nitric oxide synthase 1 (Homo sapiens) (UniProt P29475)
Sequence (P29475 whole entry): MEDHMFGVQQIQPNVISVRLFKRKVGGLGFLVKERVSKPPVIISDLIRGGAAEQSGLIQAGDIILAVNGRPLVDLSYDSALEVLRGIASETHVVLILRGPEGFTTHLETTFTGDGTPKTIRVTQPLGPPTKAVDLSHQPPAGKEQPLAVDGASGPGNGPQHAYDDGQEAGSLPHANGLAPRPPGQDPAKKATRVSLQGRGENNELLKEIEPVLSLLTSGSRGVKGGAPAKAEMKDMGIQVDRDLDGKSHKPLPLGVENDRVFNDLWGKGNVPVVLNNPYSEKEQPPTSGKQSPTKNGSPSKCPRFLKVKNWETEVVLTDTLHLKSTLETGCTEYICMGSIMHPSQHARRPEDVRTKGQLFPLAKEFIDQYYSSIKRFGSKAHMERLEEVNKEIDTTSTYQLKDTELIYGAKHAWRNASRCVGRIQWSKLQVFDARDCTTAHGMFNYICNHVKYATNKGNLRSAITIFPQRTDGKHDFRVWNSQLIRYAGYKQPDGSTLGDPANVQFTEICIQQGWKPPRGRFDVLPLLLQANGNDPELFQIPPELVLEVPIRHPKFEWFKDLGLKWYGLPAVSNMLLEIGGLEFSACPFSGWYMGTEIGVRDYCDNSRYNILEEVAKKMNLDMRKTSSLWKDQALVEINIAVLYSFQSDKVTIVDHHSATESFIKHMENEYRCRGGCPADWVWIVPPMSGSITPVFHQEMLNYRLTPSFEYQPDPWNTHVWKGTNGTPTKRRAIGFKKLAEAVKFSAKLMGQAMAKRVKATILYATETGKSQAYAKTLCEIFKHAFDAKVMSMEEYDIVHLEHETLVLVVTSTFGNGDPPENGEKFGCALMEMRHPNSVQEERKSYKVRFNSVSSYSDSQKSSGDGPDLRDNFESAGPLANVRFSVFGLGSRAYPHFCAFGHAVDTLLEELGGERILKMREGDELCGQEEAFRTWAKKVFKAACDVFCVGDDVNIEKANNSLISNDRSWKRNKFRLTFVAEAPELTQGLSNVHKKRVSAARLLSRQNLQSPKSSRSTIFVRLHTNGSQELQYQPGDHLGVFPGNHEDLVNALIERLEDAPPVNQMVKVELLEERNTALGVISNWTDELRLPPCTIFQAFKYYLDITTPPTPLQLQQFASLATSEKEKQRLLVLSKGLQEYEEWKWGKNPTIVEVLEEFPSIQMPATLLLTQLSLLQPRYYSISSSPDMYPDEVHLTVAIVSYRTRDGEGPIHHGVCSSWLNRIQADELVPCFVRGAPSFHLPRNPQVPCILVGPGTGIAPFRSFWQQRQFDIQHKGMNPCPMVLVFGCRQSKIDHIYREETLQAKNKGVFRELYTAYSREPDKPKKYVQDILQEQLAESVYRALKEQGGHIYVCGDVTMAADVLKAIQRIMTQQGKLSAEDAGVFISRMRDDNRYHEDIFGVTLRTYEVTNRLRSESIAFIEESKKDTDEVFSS
Assay: Inhibition of neuronal NOS (unknown origin) assessed as formation of methemoglobin from oxyhemoglobin at 1 mM using L-arginine as substrate in presence of oxyhemoglobin and NADPH by UV-vis spectrophotometry relative to control
Conditions: not given
Procedure, shortened: (§2)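 Each enzyme (arginase, nNOS, eNOS, iNOS) tested with inhibitor at 1 mM; percent inhibition given as the mean ± SD of at least three independent experiments.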

SMILES	inhibition [%]
COCCC(=N)NCCC[C@H](N)C(=O)O	65
COCC(=N)NCCCCN	78
COCCNC(=N)NCCCCN	0
COCCC(=N)NCCCCN	19
CCCCCNC(=N)NCCOC	0
COCCNC(=N)NCCC(C)C	0
COCCNC(=N)NCCCCC(=O)O	5
COCCCC(=N)NCCC[C@H](N)C(=O)O	35
C=CCCNC(=N)NCCCCN	5
COCCCC(=N)NCC[C@H](N)C(=O)O	< 20
COCCCC(=N)NCCCCN	7
C=CCC(=N)NCCCCN	99
COCC(=N)NCCC[C@H](N)C(=O)O	93

Test system: HEK-293T
Assay: Cytotoxicity against human HEK293T cells assessed as effect on cell viability by measuring ATP content at 0.1 to 1000 uM incubated for overnight by CellTiter-Glo luminescent analysis
Type: cell-based
Conditions: not given

SMILES	Activity
COCCNC(=N)NCCCCN	Non-Toxic
COCCN/C(=N/O)NCCCCN	Non-Toxic

Molecular target: T2, Nitric oxide synthase 3 (Homo sapiens) (UniProt P29474)
T2 sequence (whole entry): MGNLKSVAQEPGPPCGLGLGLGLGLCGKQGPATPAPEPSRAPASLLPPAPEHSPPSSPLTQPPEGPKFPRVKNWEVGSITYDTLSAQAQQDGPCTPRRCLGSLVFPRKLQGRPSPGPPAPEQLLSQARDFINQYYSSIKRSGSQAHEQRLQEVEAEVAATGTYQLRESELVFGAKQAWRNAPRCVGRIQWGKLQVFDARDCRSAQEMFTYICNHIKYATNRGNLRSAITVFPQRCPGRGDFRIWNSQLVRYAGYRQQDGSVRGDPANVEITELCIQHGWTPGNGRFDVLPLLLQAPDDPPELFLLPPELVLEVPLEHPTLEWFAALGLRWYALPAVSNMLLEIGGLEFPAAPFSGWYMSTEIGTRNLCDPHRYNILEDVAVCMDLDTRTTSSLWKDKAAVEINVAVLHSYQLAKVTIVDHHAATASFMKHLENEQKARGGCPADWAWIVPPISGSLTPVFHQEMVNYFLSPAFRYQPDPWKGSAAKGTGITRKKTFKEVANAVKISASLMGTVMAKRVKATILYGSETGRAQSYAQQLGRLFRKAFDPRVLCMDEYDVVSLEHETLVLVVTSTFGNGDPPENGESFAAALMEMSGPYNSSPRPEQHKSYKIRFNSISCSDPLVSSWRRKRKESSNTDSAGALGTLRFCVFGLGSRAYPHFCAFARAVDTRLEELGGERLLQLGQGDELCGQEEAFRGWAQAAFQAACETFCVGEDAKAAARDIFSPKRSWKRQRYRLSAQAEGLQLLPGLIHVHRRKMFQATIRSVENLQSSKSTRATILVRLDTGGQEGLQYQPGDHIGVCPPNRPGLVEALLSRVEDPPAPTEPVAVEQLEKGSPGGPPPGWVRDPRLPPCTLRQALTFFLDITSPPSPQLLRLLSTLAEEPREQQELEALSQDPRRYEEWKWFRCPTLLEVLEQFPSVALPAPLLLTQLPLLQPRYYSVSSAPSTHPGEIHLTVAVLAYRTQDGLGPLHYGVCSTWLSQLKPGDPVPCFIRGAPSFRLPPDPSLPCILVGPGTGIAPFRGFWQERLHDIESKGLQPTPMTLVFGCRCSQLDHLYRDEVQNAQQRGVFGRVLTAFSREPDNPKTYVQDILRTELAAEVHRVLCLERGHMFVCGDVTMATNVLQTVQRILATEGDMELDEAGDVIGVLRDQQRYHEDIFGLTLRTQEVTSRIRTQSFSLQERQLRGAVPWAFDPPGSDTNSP
Assay: Inhibition of endothelial NOS (unknown origin) assessed as formation of methemoglobin from oxyhemoglobin at 1 mM using L-arginine as substrate in presence of oxyhemoglobin and NADPH by UV-vis spectrophotometry relative to control
Conditions: not given
Procedure, shortened: as §2

SMILES	inhibition [%]
COCCC(=N)NCCC[C@H](N)C(=O)O	54
COCC(=N)NCCCCN	44
COCCNC(=N)NCCCCN	13
COCCC(=N)NCCCCN	28
CCCCCNC(=N)NCCOC	0
COCCNC(=N)NCCC(C)C	19
COCCNC(=N)NCCCCC(=O)O	13
COCCCC(=N)NCCC[C@H](N)C(=O)O	29
C=CCCNC(=N)NCCCCN	35
COCCCC(=N)NCC[C@H](N)C(=O)O	< 20
COCCCC(=N)NCCCCN	36
C=CCC(=N)NCCCCN	56
COCC(=N)NCCC[C@H](N)C(=O)O	89

Test system: not listed separately
Assay: Prodrug conversion in porcine liver homogenate assessed as formation of N-(4-Aminobutyl)-N'-(2-methoxyethyl)guanidine formation at 3 mM and pH 6 preincubated for 3 mins followed by NADH addition measured after 20 mins under aerobic conditions by RP-HPLC analysis
Type: ADME, tissue-based, Sus scrofa
Conditions: pig, tissue homogenate, pH 6, 20 min, 3000 µM
Procedure, shortened: as §1

SMILES	Drug metabolism
COCCN/C(=N/O)NCCCCN	Metabolite_Detected

Molecular target: Nitric oxide synthase, inducible (Homo sapiens) (UniProt P35228)
Sequence (P35228 whole entry): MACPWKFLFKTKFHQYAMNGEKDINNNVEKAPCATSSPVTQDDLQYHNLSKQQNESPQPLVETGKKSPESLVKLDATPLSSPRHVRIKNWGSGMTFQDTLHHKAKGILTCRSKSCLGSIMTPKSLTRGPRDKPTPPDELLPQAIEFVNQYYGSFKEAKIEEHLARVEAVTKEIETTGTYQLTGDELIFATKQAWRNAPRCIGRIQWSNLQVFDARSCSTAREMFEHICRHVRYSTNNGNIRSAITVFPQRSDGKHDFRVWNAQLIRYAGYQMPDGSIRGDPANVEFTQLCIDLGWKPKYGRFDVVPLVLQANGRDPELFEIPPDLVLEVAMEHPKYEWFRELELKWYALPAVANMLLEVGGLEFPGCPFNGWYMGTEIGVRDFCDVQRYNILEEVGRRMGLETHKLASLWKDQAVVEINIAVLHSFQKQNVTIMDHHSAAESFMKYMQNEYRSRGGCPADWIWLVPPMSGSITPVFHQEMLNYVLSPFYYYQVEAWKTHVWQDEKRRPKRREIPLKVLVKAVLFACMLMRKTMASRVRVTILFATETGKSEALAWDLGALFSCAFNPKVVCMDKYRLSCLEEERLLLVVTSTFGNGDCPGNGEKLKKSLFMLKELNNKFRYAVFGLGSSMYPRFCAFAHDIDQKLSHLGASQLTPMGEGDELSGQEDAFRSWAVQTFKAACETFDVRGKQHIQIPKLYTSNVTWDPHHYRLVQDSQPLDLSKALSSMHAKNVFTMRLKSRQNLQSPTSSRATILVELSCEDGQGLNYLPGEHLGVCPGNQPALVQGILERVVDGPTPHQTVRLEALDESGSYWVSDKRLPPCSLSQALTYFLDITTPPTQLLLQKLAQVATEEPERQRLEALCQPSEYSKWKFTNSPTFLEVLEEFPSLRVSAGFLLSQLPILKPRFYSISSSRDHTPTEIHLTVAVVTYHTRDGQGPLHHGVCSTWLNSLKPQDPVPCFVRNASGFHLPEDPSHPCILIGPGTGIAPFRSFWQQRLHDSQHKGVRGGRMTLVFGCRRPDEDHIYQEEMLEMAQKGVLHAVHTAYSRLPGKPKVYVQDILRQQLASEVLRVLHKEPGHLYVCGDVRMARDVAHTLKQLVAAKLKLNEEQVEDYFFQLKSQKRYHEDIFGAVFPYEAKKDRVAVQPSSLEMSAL
Assay: Inhibition of iNOS (unknown origin) assessed as formation of methemoglobin from oxyhemoglobin at 1 mM using L-arginine as substrate in presence of oxyhemoglobin and NADPH by UV-vis spectrophotometry relative to control
Conditions: not given
Procedure, shortened: as §2

SMILES	inhibition [%]
COCCC(=N)NCCC[C@H](N)C(=O)O	50
COCC(=N)NCCCCN	42
COCCNC(=N)NCCCCN	0
COCCC(=N)NCCCCN	16
CCCCCNC(=N)NCCOC	21
COCCNC(=N)NCCC(C)C	4
COCCNC(=N)NCCC[C@H](N)C(=O)O	0
COCCNC(=N)NCCCCC(=O)O	2
COCCCC(=N)NCCC[C@H](N)C(=O)O	26
C=CCCNC(=N)NCCCCN	23
COCCCC(=N)NCC[C@H](N)C(=O)O	< 20
COCCCC(=N)NCCCCN	15
C=CCC(=N)NCCCCN	100
COCC(=N)NCCC[C@H](N)C(=O)O	75

Test system: not listed separately
Assay: Prodrug conversion in porcine liver mitochondria assessed as N-(4-Aminobutyl)-N'-(2-methoxyethyl)guanidine formation at 3 mM and pH 6 preincubated for 3 mins followed by NADH addition measured after 20 mins under aerobic conditions by RP-HPLC analysis
Type: ADME, Sus scrofa
Conditions: pig, pH 6, 20 min, 3000 µM
Procedure, shortened: as §1

SMILES	Drug metabolism
COCCN/C(=N/O)NCCCCN	Metabolite_Detected

Molecular target: T3, Arginase-1 (Bos taurus) (UniProt Q2KJ64)
T3 sequence (whole entry): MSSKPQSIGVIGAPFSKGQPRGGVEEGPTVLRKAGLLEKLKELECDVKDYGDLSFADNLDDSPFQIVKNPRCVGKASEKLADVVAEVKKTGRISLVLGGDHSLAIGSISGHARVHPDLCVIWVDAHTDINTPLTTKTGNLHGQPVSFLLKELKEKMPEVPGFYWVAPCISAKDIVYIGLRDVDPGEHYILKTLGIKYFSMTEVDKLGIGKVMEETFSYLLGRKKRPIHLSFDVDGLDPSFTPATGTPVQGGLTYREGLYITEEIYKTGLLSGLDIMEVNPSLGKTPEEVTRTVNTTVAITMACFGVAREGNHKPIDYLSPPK
Assay: Inhibition of bovine liver arginase at 1 mM using L-arginine as substrate measured after 30 mins by colder reagent based microplate reader assay relative to control
Conditions: not given
Procedure, shortened: as §2

SMILES	inhibition [%]
COCCC(=N)NCCC[C@H](N)C(=O)O	43
COCC(=N)NCCCCN	21
COCCNC(=N)NCCCCN	11
COCCC(=N)NCCCCN	22
CCCCCNC(=N)NCCOC	15
C=CCCNC(=N)NCCC[C@H](N)C(=O)O	70
COCCNC(=N)NCCC(C)C	20
COCCNC(=N)NCCC[C@H](N)C(=O)O	29
COCCNC(=N)NCCCCC(=O)O	35
COCCCC(=N)NCCC[C@H](N)C(=O)O	20
C=CCCNC(=N)NCCCCN	0
COCCCC(=N)NCC[C@H](N)C(=O)O	< 20
COCCCC(=N)NCCCCN	14
C=CCC(=N)NCCC[C@H](N)C(=O)O	76
C=CCC(=N)NCCCCN	6
COCC(=N)NCCC[C@H](N)C(=O)O	22

Test system: not listed separately
Assay: Chemical stability of compound at 250 uM in phosphate buffer at pH 2 to 9 and 37 degree C after 24 hrs by RP-HPLC analysis
Type: physicochemical
Conditions: pH 2, 24 h

SMILES	Stability
COCCN/C(=N/O)NCCCCN	Stable

Test system: HEK-293T
Assay: Cytotoxicity against human HEK293T cells assessed as effect on cell number at 0.1 to 1000 uM incubated for overnight by DAPI staining based analysis
Conditions: not given

SMILES	Activity
COCCNC(=N)NCCCCN	Non-Toxic
COCCN/C(=N/O)NCCCCN	Non-Toxic

Molecular target: T4, Mitochondrial amidoxime reducing component 2 (Homo sapiens, UniProt Q969Z3)
T4 sequence (Q969Z3 whole entry): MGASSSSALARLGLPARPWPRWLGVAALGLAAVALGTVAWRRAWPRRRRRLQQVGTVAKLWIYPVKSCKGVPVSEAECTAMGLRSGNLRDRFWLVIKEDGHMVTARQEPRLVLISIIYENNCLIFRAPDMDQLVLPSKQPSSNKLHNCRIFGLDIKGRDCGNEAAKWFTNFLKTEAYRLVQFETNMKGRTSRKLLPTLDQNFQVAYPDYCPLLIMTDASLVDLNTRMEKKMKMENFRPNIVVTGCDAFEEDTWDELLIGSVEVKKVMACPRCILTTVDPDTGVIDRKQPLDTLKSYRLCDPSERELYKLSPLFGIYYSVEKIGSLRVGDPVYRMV
Assay: Substrate activity at human recombinant mARC2 expressed in Escherichia coli assessed as enzyme-mediated N-(4-Aminobutyl)-N'-(2-methoxyethyl)guanidine formation at 3 mM and pH 6 preincubated for 3 mins followed by NADH addition measured after 20 mins under aerobic conditions by RP-HPLC analysis
Type: ADME
Conditions: pH 6, 20 min, 3000 µM
Procedure, shortened: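 Incubation used the reconstituted, heterologously expressed human mARC-2 N-reductive system. The guanidine product was measured by HPLC after precolumn derivatization with o-phthalaldehyde.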

SMILES	Activity
COCCN/C(=N/O)NCCCCN	Active

Molecular target: T1, N(G),N(G)-dimethylarginine dimethylaminohydrolase 1
Assay: Inhibition of 6xHis-tagged recombinant human DDAH1 expressed in Escherichia coli BL21 cells using NMMA as substrate measured after 30 mins by colder reagent based microplate reader assay
Conditions: not given
Procedure, shortened: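 Ki against hDDAH-1, given as the mean ± SD of at least two independent experiments.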

SMILES	Ki [µM]
COCCC(=N)NCCC[C@H](N)C(=O)O	9
COCC(=N)NCCCCN	983
COCCC(=N)NCCCCN	1450
N=C(CCl)NCCC[C@H](N)C(=O)O	1.3
COCCNC(=N)NCCC[C@H](N)C(=O)NS(C)(=O)=O	1
CCCCCNC(=N)NCCOC	2810
COCCNC(=N)NCCC(C)C	2760
COCCNC(=N)NCCCCC(=O)O	489
COCCCC(=N)NCCC[C@H](N)C(=O)O	156
C=CCCNC(=N)NCCCCN	59
C=CCC(=N)NCCCCN	768
COCC(=N)NCCC[C@H](N)C(=O)O	73
